Laboratory results: publication PMC7127848 (Drug Design, Development and Therapy, 2020)
Values after ≈ are worked out from the molar mass of the structure shown. Values joined by “and” are separate entries in the source; they are usually repeats but may differ in a detail not shown here. Equal entries are not always repeated. “Also recorded” adds a separate entry of the source.

How the values were obtained:
[1] = Human hepatic clearance by single species scaling using liver blood flow; conditions: single species (SD rat) scaling of in vivo clearance and liver blood flow
[2] = tested on: MtMetAPs (MtMetAP1a and MtMetAP1c); conditions: both MtMetAPs over human MetAPs; cited from earlier work
Stability in plasma [3] = format: in vitro ADME; conditions: SD, rat
Summary of the method: (§1)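 Test compound at 1 μM incubated at 37°C for up to 4 h in plasma. Sources: CD-1 mouse, SD rat (fresh, from male rats), monkey or human. Aliquots at set times quenched with acetonitrile containing clioquinol as internal standard. Centrifuged at 18,879 rcf for 5 min, and supernatant assayed by LC-MS/MS for compound remaining.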

CYP1A2 = molecular target: T1, CYP1A2 (Homo sapiens, UniProt P05177); experiment: CYP reaction phenotyping with rhCYP; format: in vitro ADME
T1 sequence (P05177 1-516): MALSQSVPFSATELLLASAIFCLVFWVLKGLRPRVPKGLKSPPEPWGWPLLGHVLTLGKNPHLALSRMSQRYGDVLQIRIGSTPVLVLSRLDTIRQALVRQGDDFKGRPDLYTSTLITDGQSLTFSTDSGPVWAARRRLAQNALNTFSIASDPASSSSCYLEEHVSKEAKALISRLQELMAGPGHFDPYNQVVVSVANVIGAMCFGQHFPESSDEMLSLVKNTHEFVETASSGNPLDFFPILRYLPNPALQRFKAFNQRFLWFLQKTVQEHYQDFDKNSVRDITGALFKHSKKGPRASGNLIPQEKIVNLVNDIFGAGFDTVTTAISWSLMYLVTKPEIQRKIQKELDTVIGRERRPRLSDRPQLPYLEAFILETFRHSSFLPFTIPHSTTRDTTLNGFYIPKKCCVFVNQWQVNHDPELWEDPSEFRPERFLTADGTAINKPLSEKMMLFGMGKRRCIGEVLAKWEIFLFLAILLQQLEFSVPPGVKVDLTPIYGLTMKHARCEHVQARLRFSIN
Summary of the method: (§2)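 Recombinant human CYP (200 pmol) with 1 µM test compound in 100 mM K2HPO4/10 mM MgCl2, pH 7.4, pre-incubated. Reaction started with 1 mM NADPH. DMSO kept ≤0.1% v/v and acetonitrile ≤1% v/v. Samples at 0, 5, 15, 30 and 60 min, stopped with acetonitrile containing internal standard, then centrifuged. Negative controls lacked NADPH, used insect control cells, or both.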

[4] = Pharmacokinetics and bioavailability in SD rats; format: in vivo; conditions: Sprague-Dawley, rat, plasma
Summary of the method: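 Male SD rats (300–350 g), cannulated under anesthesia the day before, n = 3 per group. Single dose of 2 mg/kg IV bolus, 20 mg/kg PO (fasted ≥12 h) or 10 mg/kg SC. Co-solvent formulation diluted 5-fold with saline (IV, SC) or water (PO). Blood taken 0.08–48 h, plasma by LC-MS/MS. Non-compartmental analysis; F from dose-normalised extravascular versus IV AUC.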

[5] = Thermodynamic solubility, shake-flask method; format: physicochemical; conditions: room temperature
Summary of the method: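 Shake-flask method: excess test compound shaken in solvent at room temperature for 72 h after saturation. Centrifuged (18,879 rcf, 10 min) and filtered through 0.22 μm. Dissolved compound quantified by HPLC-UV, in triplicate.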

Blood-plasma partition = format: in vitro ADME; conditions: SD rat blood, 1 μM, 37°C, 1 hr, mean ± SEM
Summary of the method: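 Test compound spiked into fresh whole SD rat blood at 1 μM final and held 1 hr at 37°C. Plasma separated by centrifugation (15 min, 4°C, 1750 rcf). Blood and plasma assayed by LC-MS/MS. B/P taken as mean peak-area ratio in blood over plasma. Its SEM was propagated as the square root of summed squared SEM/mean terms, multiplied by B/P.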

Stability in plasma [6] = format: in vitro ADME; conditions: rhesus, monkey
Summary of the method: as §1

[7] = cited from earlier work
[8] = Microsome metabolic stability and predicted hepatic clearance; format: in vitro ADME; conditions: CD-1, mouse, liver microsomes, pH 7.4
Summary of the method: (§3)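 Liver microsomes (0.5 mg/mL) incubated with 3 µM test compound in 50 mM phosphate buffer, pH 7.4. After 3 min pre-incubation at 37°C, 5 mM NADPH started the reaction. Samples at 0, 5, 15, 30, 45 and 60 min, quenched in acetonitrile with internal standard, then LC-MS/MS. NADPH-free controls sampled at 0 and 60 min.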

CYP2D6 = CYP2D6 (Homo sapiens, UniProt P10635); experiment: CYP reaction phenotyping with rhCYP; format: in vitro ADME
Sequence of CYP2D6 (P10635 whole entry): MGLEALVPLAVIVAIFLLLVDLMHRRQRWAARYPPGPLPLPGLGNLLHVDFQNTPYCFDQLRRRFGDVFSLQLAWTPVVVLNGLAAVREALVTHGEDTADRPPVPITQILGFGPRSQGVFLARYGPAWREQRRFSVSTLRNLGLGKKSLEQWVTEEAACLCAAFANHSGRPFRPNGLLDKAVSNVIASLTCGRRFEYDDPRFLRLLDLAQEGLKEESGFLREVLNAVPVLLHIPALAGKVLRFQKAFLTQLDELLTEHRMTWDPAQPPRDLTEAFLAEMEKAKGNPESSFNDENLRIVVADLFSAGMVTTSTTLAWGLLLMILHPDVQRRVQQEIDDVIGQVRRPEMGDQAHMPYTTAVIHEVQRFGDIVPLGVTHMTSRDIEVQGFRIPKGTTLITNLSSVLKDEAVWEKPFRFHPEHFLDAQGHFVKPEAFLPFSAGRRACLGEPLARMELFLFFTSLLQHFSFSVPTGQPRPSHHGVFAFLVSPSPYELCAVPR
Summary of the method: as §2

[9] = Microsome metabolic stability and predicted hepatic clearance; format: in vitro ADME; conditions: cynomolgus monkey, liver microsomes, pH 7.4
Summary of the method: as §3

[10] = as above; format: in vitro ADME; conditions: Sprague-Dawley (SD), rat, liver microsomes, pH 7.4
Summary of the method: as §3

CYP2C8 = molecular target: T2, CYP2C8 (Homo sapiens, UniProt P10632); experiment: CYP reaction phenotyping with rhCYP; format: in vitro ADME; conditions: rhCYP2C8
T2 sequence (P10632 1-490): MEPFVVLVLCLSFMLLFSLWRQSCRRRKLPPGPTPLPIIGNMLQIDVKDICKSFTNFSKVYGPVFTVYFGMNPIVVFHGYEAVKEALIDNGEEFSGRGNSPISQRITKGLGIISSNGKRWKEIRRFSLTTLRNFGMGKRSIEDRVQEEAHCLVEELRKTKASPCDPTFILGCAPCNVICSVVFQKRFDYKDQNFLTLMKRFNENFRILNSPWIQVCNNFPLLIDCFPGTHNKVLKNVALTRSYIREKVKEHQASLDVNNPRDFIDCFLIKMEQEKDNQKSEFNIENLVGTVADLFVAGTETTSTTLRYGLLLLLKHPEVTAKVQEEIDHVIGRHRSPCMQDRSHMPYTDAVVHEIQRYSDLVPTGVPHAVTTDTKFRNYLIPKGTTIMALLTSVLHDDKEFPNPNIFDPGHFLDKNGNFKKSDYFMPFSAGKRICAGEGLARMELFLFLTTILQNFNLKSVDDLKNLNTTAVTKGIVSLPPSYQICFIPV
Summary of the method: as §2

[11] = Solution state pH stability in USP buffers; format: physicochemical; conditions: aqueous media pH 1-10, 37°C, up to 48 hrs
Summary of the method: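 Test compound added from DMSO to USP buffers with 0.2% v/v Tween 80: 0.2 M HCl (pH 1–2), 0.2 M acetate (pH 3–5), 0.2 M phosphate (pH 6–8), carbonate (pH 9–10). Held in a 37°C water bath. Aliquots at set times assayed by HPLC-UV for compound remaining. Degradation rate constant derived per buffer.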

[12] = in vivo pharmacokinetic studies; cited from earlier work
[13] = Microsome metabolic stability and predicted hepatic clearance; format: in vitro ADME; conditions: human, liver microsomes, pH 7.4
Summary of the method: as §3

[14] = Plasma protein binding, centrifugal ultrafiltration; format: in vitro ADME; conditions: Sprague-Dawley, rat, Fraction bound to plasma protein, mean ± SD
Stability in plasma [15] = format: in vitro ADME; conditions: CD-1, mouse
Summary of the method: as §1

[16] = tested on: Mycobacterium tuberculosis; conditions: cited from earlier work
Stability in plasma [17] = format: in vitro ADME; conditions: human
Summary of the method: as §1

[18] = cited from earlier work; remark: listed apart in the source

For Oc1c(Br)cc(Cl)c2cccnc12 [CLBQ14, 7-bromo-5-chloroquinolin-8-ol], the “Human hepatic clearance (ClH, human) predicted” value [1] is listed as 11.5 mL/min/kg, the “Selectivity for MtMetAPs over human MetAPs” value [2] is listed as “great selectivity” and the recovery at 4 h, 1 μM (Stability in plasma [3]) is listed as 101 ± 13%. For the same molecule, the “Contribution to metabolism of CLBQ14” value (CYP1A2; rhCYP1A2) was “metabolized primarily; also recorded: primary contributors”, the CLBQ14 turnover (CYP1A2; rhCYP1A2, 1 µM, 37°C, 60 mins) was “greater than 50%” and the Tmax ([4]; po, 20 mg/kg) was 30 min. The Tmax ([4]; sc, 10 mg/kg) was ~55 min, the Solubility ([5]; water (pH 7)) was 70 µg/mL (≈ 271 µM) and the solubility at 72 h ([5]; water, pH 7, Solubility) was < 70 µg/mL. For the same molecule, the “Blood-plasma (B/P) ratio” value (Blood-plasma partition) was 0.83 and 0.83 ± 0.03, the recovery at 4 h, 1 μM (Stability in plasma [6]) was 105 ± 4.25% and the “calculated log P” value ([7]; 25°C / room temperature) was 3.92 ± 0.39. For the same molecule, the “calculated pKa” value ([7]; 25°C) was 2.23 ± 0.30, the remaining at 1 h, 3 µM [8] was 3.7 ± 1.36% and the “Contribution to metabolism of CLBQ14” value (CYP2D6; rhCYP2D6) was “primary contributors”. The CLBQ14 turnover (CYP2D6; rhCYP2D6, 1 µM, 37°C, 60 mins) was “greater than 50%”, the remaining at 1 h, 3 µM [9] was 17.5 ± 0.86% and the remaining at 1 h, 3 µM [10] was 26.8 ± 2.37%. The “Contribution to metabolism of CLBQ14” value (CYP2C8) was “may also be a contributor”, the “Stability in aqueous media” value [11] was “relatively stable” and the “Administered dose excreted unchanged in urine” value [12] was 0.01%. The remaining at 1 h, 3 µM [13] was 35.5 ± 0.33%, the fraction unbound at 1 h, 5 μg/mL ([14]; 5 μg/mL) was 0.09 and the fraction unbound at 1 h, 50 μg/mL ([14]; 50 μg/mL) was 0.017. The recovery at 4 h, 1 μM (Stability in plasma [15]) was 97.6 ± 2.27%, the “Potency against aged non-growing Mtb” value [16] was “increased potency” and the “Potency against replicating Mtb” value ([16]; replicating Mtb) was “great potency”. It also gave a recovery at 4 h, 1 μM (Stability in plasma [17]) of 103.7 ± 0.99%.

In the case of CCOCCOCCO [Transcutol HP], the NOAEL ([18]; 5% solution administered orally to rats for 90 days) is given as 1% and the LD50 ([18]; acute administration) is given as > 5000 mg/kg.
